ERAP1 inh = inhibitors of human ERAP1 aminopeptidase. recombinant ERAP1, Leu-AMC fluorescence, 60 min. inhibition, % at 10.7 µM. 340,000 compounds, 0.15% hits. AID 652197;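 active means mean replicate inhibition of at least 30%, or all replicates individually reaching that 30% level; inactive means mean below 30% and not every replicate reaching it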;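 further: 0% = neutral control wells and 100% = L-leucinethiol positive control wells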
S100A4 MyoIIA = inhibitors of human S100A4 binding to myosin IIA peptide | P26447 | S100A4/TAMRA-MyoIIA peptide fluorescence polarization | inhibition, % at 10.7 µM | 360,000 compounds, 0.14% hits | AID 652163;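 active means mean inhibition of at least 70% across replicates, with every replicate also reaching that level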
Target sequence (P26447 whole entry, looked up): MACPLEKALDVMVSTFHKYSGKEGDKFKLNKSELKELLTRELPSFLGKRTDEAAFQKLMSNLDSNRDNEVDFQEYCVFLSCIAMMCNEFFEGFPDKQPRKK
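Compound dosing: one dose per compound; test system: human S100A4 monomer with TAMRA-labelled myosin IIA peptide; probe or stimulus: TAMRA-labelled myosin IIA heavy-chain peptide probe, 5 nM; medium: HEPES buffer with Ca2+, pH 7.2; schedule: 5 min incubation before reading; benchmarks: neutral control DMSO, positive control TFP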
E-selectin induc = induces E-selectin expression in human endothelial cells; HUVEC E-selectin immunofluorescence imaging; normalized: neutral wells 0, TNF-alpha wells 100; activation, % at 7.58 µM; 260,000 compounds, 0.37% hits;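 active means mean E-selectin-positive cell signal at least 10% of the positive control, reached in at least 60% of replicates, without over 20% cell loss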
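Assay system: HUVEC primary endothelial cells. Input: 3,000 HUVEC seeded per well. Doses: one compound dose added by pin transfer. Read-out basis: % PE-positive cells. Benchmarks: TNF-alpha high, DMSO low. Detection: immunofluorescence imaging. Buffer or medium: EGM-2, gelatin.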
AF4-AF9 inh = inhibitors of human MLL-AF4/AF9 interaction. P42568. AID 651704. inhibition, % at 10 µM. 350,000 compounds, 0.47% hits. AlphaScreen, biotin-AF4 peptide binding to FLAG-AF9;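 active means every replicate reaching a set inhibition limit, whatever the replicate mean, cut at about 25% in these data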;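 further: 0% = plate neutral control median and 100% = total signal loss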
SIRT5 inh = blocks human SIRT5 desuccinylation of peptide | Purified SirT5, succinyl-peptide AMC, trypsin-coupled fluorescence | inhibition, % at 15 µM | 330,000 compounds, 1.1% hits; in the data active means inhibition above about 15%
Target sequence (Q9NXA8 whole entry, looked up): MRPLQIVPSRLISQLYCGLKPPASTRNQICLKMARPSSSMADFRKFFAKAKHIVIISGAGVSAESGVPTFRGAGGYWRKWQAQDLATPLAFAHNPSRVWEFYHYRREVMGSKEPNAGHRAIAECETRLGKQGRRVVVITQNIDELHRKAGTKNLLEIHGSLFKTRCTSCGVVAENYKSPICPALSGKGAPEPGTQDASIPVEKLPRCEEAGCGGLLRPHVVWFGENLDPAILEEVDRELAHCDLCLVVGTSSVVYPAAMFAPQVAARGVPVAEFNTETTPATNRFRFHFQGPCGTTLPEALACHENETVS
rRNA inh HTS = inhibits bacterial ribosomal RNA function over humanized ribosomes; E. coli WT GFP vs humanized-ribosome RFP mutants, fluorescence, 24 h; hits give low values; DMSO median 0, no signal -100; GFP signal change (wild-type ribosome), % (concentration not given with the values); 350,000 compounds, 1.6% hits;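 active means significant combined selectivity score with lowered wild-type GFP, culture density cut under 30%, mutant RFP and density less affected; inactive means any of these conditions unmet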
Active calls of the source: *; · = not tested or not shown; ! = repeats disagree. Only some compounds are listed: those with a hit (about 3.4% of all), similar ones and a draw of the others.

SMILES	ERAP1 inh	S100A4 MyoIIA	E-selectin induc	AF4-AF9 inh	SIRT5 inh	rRNA inh HTS
COc1cc(NC(=S)NCc2cccnc2)cc(OC)c1OC	5.6	7.4	27.2*	-2.0	-2.0	-2.9
CC(C)[C@H](NC(N)=O)C(=O)NNC(=O)COc1cccc(C(F)(F)F)c1	53.7*	1.6	-0.3	3.9	-1.3	8.6
CNNC(=S)Nc1cccc(C(F)(F)F)c1	-2.9	-1.0	0.1	-0.7	-3.3	·
CC(C)NC(=O)Nc1ccc2c(c1)C(=O)N([C@@H](C)CO)C[C@H](C)[C@H](CN(C)C(=O)c1ccncc1)OCCCC[C@H](C)O2	4.5	96.1*	0.1	-1.3	5.0	-0.3
Cc1c([N+](=O)[O-])cc(C(=O)Nc2ccc(NC(=O)c3ccco3)cc2)cc1[N+](=O)[O-]	1.7	-3.6	·	-1.5	19.3*	2.0
O=C(NCc1ccc2c(c1)OCO2)c1nc(S(=O)(=O)Cc2ccccc2)ncc1Cl	-3.2	-2.4	·	-1.3	-0.5	-12.8
Cc1ccc(CCNS(=O)(=O)c2ccc3c(c2)N(C)CCO3)cc1	-0.5	-12.1	·	-4.1	0.6	-2.3
COC(=O)/C=C/c1cccc([C@H]2[C@@H]3C=CC[C@@H](C)[C@@H]3C(=O)N2Cc2ccccc2)c1	·	0.2	·	6.3	-2.0	-19.0*
Cc1ccc(C(=O)c2coc3cc([N+](=O)[O-])c(O)c([N+](=O)[O-])c23)cc1	7.0	6.4	-1.3	3.3	1.0	-48.3*
O=C(Nc1ccc(F)c(Cl)c1)c1cc(C2CCCN(S(=O)(=O)c3ccccc3)C2)on1 (centres undefined)	-0.1	-5.5	0.4	-0.6	·	-5.1
COC(=O)CCC(=O)NNC(=O)Cc1ccccc1	5.6	-1.5	·	-6.8	-6.0	8.0
C[C@@H]1CN([C@@H](C)CO)C(=O)c2cc(NC(=O)CCC(F)(F)F)ccc2O[C@@H](C)CCCCO[C@H]1CN(C)C	·	·	0.3	·	·	0.2
COc1ccccc1/C=C1\SC(N2CCC(C)CC2)=NC1=O	4.3	-1.0	·	7.5	0.9	-26.4
O=C(NCC1CC1)c1cc2c(c(-c3cccc(-c4ccccc4F)c3)n1)[C@@H](CCO)N(C(=O)CC1CC1)C2	-2.8	-7.9	0.1	-7.1	15.3*	3.0
CC(C)[C@@H]1C(=O)N[C@H](c2ccccc2)CC=CC[C@@H](C)Oc2ccccc2C(=O)N1C (mixture of isomers)	·	·	·	·	·	0.2
O=C1c2ccccc2C(Nc2ccccc2F)N1c1cccnc1 (centres undefined)	-2.6	-1.1	·	-2.1	0.6	0.6
COc1ccc(C2C3(C#N)C(N)=NC(OC)(OC)C23C#N)cc1 (centres undefined)	0.3	-6.9	·	-0.2	18.3*	9.9
COc1cccc(S(=O)(=O)Nc2ccc3c(c2)C(=O)N(C)C[C@H](OC)[C@H](C)CN(Cc2ccccc2F)[C@@H](C)CO3)c1	2.4	2.8	-0.4	5.4	-1.1	-18.4*!
CN(C)/C=C1/Oc2c(ccc3ccccc23)C1=O	4.8	-58.7	·	-11.2	-3.1	3.9
C[C@@H]1CN([C@H](C)CO)C(=O)Cc2cc(NS(=O)(=O)c3ccc(F)cc3)ccc2O[C@H]1CN(C)CC1CCCCC1	0.7	-1.3	0.1	-2.0	23.2*	-59.2
COc1cccc(S(=O)(=O)N(C)C[C@@H]2Oc3cc(C#CCC(C)C)ccc3S(=O)(=O)N([C@H](C)CO)C[C@H]2C)c1	1.4	5.5	0.3	0.3	8.9	4.4
Cc1ccc(S(=O)(=O)N(C)C[C@@H]2OCCCC[C@@H](C)Oc3ccc(NC(=O)NC4CCCCC4)cc3C(=O)N([C@H](C)CO)C[C@H]2C)cc1	-0.8	-14.3	0.2	-1.8	3.7	-2.9
CCOC(=O)c1c(C)oc2ccc(NS(=O)(=O)c3cccs3)cc12	-4.8	-4.4	·	-0.7	-5.1	-29.9*
COc1ccc(C(=O)Nc2ccc3c(c2)OC[C@@H](C)N(C(=O)C2CC2)C[C@@H](C)[C@H](OC)CN(C)C3=O)cc1	·	·	-0.2	·	·	-1.5
Cc1cc(C)c2c(c1)NC(C(=O)O)C1CC=CC21 (centres undefined)	8.1	-3.5	·	13.3	18.2*	8.1
SMILES	ERAP1 inh	S100A4 MyoIIA	E-selectin induc	AF4-AF9 inh	SIRT5 inh	rRNA inh HTS
O=c1c2c(nc3n1CCCCC3)-c1ccccc1CC21CCCC1	-0.5	-4.4	·	2.0	-4.3	-36.3*
C[C@@H]1CN([C@H](C)CO)C(=O)c2cc(C3=CCCCC3)cnc2O[C@H]1CN(C)S(C)(=O)=O	·	·	-0.8	·	·	-0.9
O=C(NN1C(=O)C2C3C=CC(C4CC34)C2C1=O)c1cccc(Br)c1 (centres undefined)	2.2	-18.5	0.3	0.4	-1.4	-25.2*
CO[C@@H]1CN(C)C(=O)c2ccc(NC(=O)Cc3ccccc3)cc2OC[C@H](C)N(CC2CC2)C[C@@H]1C	-1.0	0.5	-0.4	0.5	-0.4	0.6
CC(=O)c1ccc(NC(=O)C[n+]2ccc(N(C)C)cc2)cc1	-1.7	-2.3	3.8	-5.4	0.6	11.0
CCS(=O)(=O)NCC[C@@H]1CC[C@@H](NC(=O)Cc2ccccn2)[C@@H](CO)O1	0.7	1.4	-0.1	-3.2	-2.4	-1.2
C#CC(=O)N(c1cccc(OC)c1)C(C(=O)NC1CCCC1)c1cccs1 (centres undefined)	-3.0	1.1	·	14.2	3.6	-12.7
Cc1noc(C)c1NC(=O)N(C)C[C@H]1OCCCC[C@@H](C)Oc2ccc(NS(=O)(=O)c3cccs3)cc2C(=O)N([C@H](C)CO)C[C@H]1C	-3.0	14.7	3.3	-0.5	-3.1	-1.2
Cc1noc(C)c1NC(=O)Nc1ccc2c(c1)C(=O)N([C@H](C)CO)C[C@@H](C)[C@H](CN(C)Cc1ccc(Cl)c(Cl)c1)OCCCC[C@H](C)O2	-3.8	7.7	-0.1	3.5	2.6	0.7
C[C@@H]1CCCCO[C@H](CN(C)S(=O)(=O)c2ccc(F)cc2)[C@@H](C)CN([C@H](C)CO)C(=O)c2cc(NS(=O)(=O)c3ccccc3)ccc2O1	3.9	0.8	0.1	-0.7	2.6	-2.1
COC(=O)c1ccc(CNC(=O)c2ccc(OC)c(S(=O)(=O)NC3CCCC3)c2)cc1	0.7	23.7	98.6*	1.6	-4.7	-3.5
CC(C)(C)OC(=O)[C@H](Cc1ccccc1)NC(=O)c1nc[nH]c1C(=O)NC1CCNCC1	·	-1.6	2.8	6.1	·	-1.7
Cc1ccc(S(=O)(=O)N(C)C[C@@H]2Oc3cc(C#Cc4ccncc4)ccc3S(=O)(=O)N([C@@H](C)CO)C[C@H]2C)cc1	0.6	-13.9	·	2.1	15.0*	·
Cc1ccc(S(=O)(=O)Nc2ccc3c(c2)CC(=O)N([C@@H](C)CO)C[C@@H](C)[C@@H](CN(C)Cc2ccc(C(F)(F)F)cc2)O3)cc1	·	·	0.5	·	·	-1.7
O=C(Cc1ccc(F)cc1)OCC(=O)N1CCN(S(=O)(=O)c2ccc(Cl)cc2)CC1	0.1	-0.2	2.2	-30.3	19.3*	0.5
Cc1ccc2nc(N3C(=O)C(O)=C(C(=O)c4ccc(C)o4)C3c3ccc(O)cc3)sc2c1 (centres undefined)	5.2	-8.5	-0.4	1.2	22.4*	-11.5
COc1ccccc1N1CCN(C(=O)Nc2cccc(Cl)c2)CC1	2.4	0.2	·	-19.6	3.6	-23.4

Source: PubChem (Broad Institute)
